# From PubChem
# Runt-CBFb FRET = inhibitors of human RUNX1 Runt domain binding to CBFb; Q01196+Q13951; Cerulean-Runt/Venus-CBFb FRET ratio 530/480, 1 h; inhibition, % at 20 µM; actives 0.46% (n = 220,000);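 active = inhibition over about 50% at 20 µM in the single-dose screen, limit read from the data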;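 also: 0% = DMSO wells and 100% = excess unlabeled CBFb competitor control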
#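 Buffer or medium: Tris pH 7.5 buffer with BSA. Assay system: Cerulean-labeled Runt domain protein. Amount: each fluorescent fusion protein 100 nM. Read-out basis: loss of energy transfer signal. Incubation: 1 h compound exposure, room temperature. Probe or stimulus: Venus-CBFb binding partner, 100 nM. Detection: FRET, excitation 422 nm, emission at 530 and 480 nm.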
# DSG3 Ab inh = blocks pemphigus antibody binding to human desmoglein-3; binding (percent of control), % at 10 µM; DSG3-coupled beads, scFv-anti-DSG3-GFP binding, flow cytometry; active compounds read low; actives 0.48% (n = 310,000); P32926; AID 588358;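 active = binding more than 3 SD below its plate's average and above zero; inconclusive = below that plate limit but binding exactly zero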;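 also: hits lower antibody fragment binding to DSG3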
# pCIP destab = lowers stability of the mouse p/CIP coactivator protein; Q05BA5; F442A p/CIP-EGFP cells, EGFP fluorescence, 16 h; decrease of EGFP signal, % at 10 µM; actives 0.01% (n = 290,000);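 active = EGFP signal decrease of at least 30% at 10 µM or well 3 SD below plate mean, unless failing retest; inactive = the rest, including hits failing retest or dose response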
# Hck Nef HTS = inhibitors of human Hck kinase activated by Nef; inhibition, % at 20 µM; Recombinant Hck-YEEI plus Nef, Z-Lyte FRET kinase assay; actives 0.68% (n = 220,000); P08631;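 active = Hck-Nef kinase inhibition above about 50%, limit read from the data; inactive = inhibition below that limit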;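 also: 0% = DMSO with Hck plus Nef and 100% = Hck alone without Nef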
# Target sequence (P08631 whole entry, looked up): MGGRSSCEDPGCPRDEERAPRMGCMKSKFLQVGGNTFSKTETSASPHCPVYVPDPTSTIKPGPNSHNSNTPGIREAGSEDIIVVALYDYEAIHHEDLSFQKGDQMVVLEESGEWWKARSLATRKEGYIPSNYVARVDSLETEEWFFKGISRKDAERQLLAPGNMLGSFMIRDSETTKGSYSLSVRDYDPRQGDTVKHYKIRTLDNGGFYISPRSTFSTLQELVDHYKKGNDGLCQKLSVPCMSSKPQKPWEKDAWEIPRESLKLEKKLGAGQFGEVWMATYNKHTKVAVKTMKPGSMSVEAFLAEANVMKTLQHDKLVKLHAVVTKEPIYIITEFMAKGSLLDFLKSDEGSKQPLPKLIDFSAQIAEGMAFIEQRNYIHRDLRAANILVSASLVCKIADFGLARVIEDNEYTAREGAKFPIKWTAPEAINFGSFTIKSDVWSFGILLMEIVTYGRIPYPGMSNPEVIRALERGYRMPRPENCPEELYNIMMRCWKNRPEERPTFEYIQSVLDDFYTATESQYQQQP
# RanGTP-Imp inh = disruptors of Ran-importin-beta complex formation – biochemical, FRET, CFP-Ran, YFP-importin-beta, homogeneous, primary screen | cell-free CFP-Ran/YFP-importin-beta FRET ratio | actives 1.1% (n = 300,000) | inhibition, % (no concentration beside the values);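 active = more than half of the replicate wells show a fall in the fluorescence ratio signal beyond about 16%, limit read from the data, passing the limit was not always enough; inconclusive = exactly half of the replicate wells pass the set limit; inactive = fewer than half of replicates pass the limit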;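 also: 0% = DMSO wells and 100% = Ran loaded with GDP instead of GTP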
# Runt-SMMHC FRET = Runt domain-CBFb-SMMHC interaction inhibition; actives 0.74% (n = 220,000); inhibition, % at 20 µM; Q01196+Q13951; Cerulean-Runt/Venus-CBFb-SMMHC FRET ratio 530/480, 1 h;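 active = mean inhibition across duplicate retests at 20 µM reaching about 50%, limit read from the data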;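 also: 0% = DMSO wells and 100% = wells with excess untagged CBFb-SMMHC; inhibitors lower the FRET ratio by blocking Runt binding to CBFb-SMMHC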
# YIC counter = counter-screen for RanGTP-importin-beta inhibitors: YIC FRET probe | shares compounds with RanGTP-Imp inh | Purified YIC probe, intramolecular FRET ratio YFP/CFP | IC50, µM | actives 40% (n = 1,000) | AID 435026;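 active = fitted half-maximal inhibitory concentration no more than tenfold above the top dose tested; inconclusive = flat fit with 30 to 70% activity, or poor fit; inactive = half-maximal concentration beyond tenfold above the top dose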
# * = called active by the depositor; ? = inconclusive; nt = no result shown. Rows were chosen to be rich in hits. Some 2.1% of all compounds tested hit in one or more screens of this group.
SMILES,Runt-CBFb FRET,DSG3 Ab inh,pCIP destab,Hck Nef HTS,RanGTP-Imp inh,Runt-SMMHC FRET,YIC counter
Cc1ccc(NC(=O)CSC(C)C(=O)OCC(=O)N2CCN(C(=O)c3ccco3)CC2)cc1 (configuration not stated),nt,103,nt,nt,0,nt,nt
Oc1ccc(Cl)cc1N=Cc1sc2ccccc2c1Cl,nt,102,-17,1,?,17,nt
O=c1oc2c(CN3CCOCC3)c(O)ccc2c2ccccc12,nt,112,-2,-2,-5,-14,nt
O=C(Nc1ccc(F)cc1)C1CC(=O)n2cnnc2N1 (configuration not stated),0,99,-2,22,1,3,nt
CCC(=O)N(C)/C=C1\Sc2ccccc2C1=O,nt,108,-4,4,20*,154*,>50
Cc1cccc(NC(=O)c2cc(S(=O)(=O)N(C)c3ccc(F)cc3)ccc2Cl)n1,nt,104,nt,nt,20*,nt,>50
N#Cc1cc2c(ccc3ccccc32)oc1=O,85*,94,-1,20,38*,87,>26
COC(=O)c1cc(NC(=O)c2ccc([N+](=O)[O-])cc2)c(=O)oc1C,10,96,-6,-13,18*,2,>50
COc1ccccc1C(=O)NNC(=O)C(=O)NCc1ccccc1,0,100,-2,15,2,2,nt
CCOC(=O)Nc1c(C)n(C)n(-c2ccccc2)c1=O,1,97,-10,nt,-1,1,nt
O=c1oc2cc(Br)ccc2n1Cc1ccccc1,nt,116,-15,nt,-2,nt,nt
CCc1cc(=O)oc2c(CNCc3ccc(OC)cc3OC)c(O)c(Cl)cc12,nt,91,-1,nt,34*,nt,32*
O=C(NCc1ccc(Cl)cc1)c1ccc2c(=O)n(CC3CCCO3)c(=S)[nH]c2c1 (configuration not stated),nt,nt,-16,nt,-1,nt,nt
CCOc1ccc(C2C(C(=O)OC)=CN(CCOC)C=C2C(=O)OC)cc1,102*,84,7,58*,21*,107*,15*
CC1(C)CC(=O)CC(=Nc2ccc3[nH]c(=O)[nH]c3c2)C1,0,101,2,-2,29*,3,>50
CCOC(=O)C1CN(S(=O)(=O)c2cc(OC)ccc2OC)C1,nt,91,0,nt,-2,nt,nt
CCC(=O)Nc1ccc(N/C(N)=N/c2nc(C)cc(C)n2)cc1,2,120,-8,-4,17*,2,>50
CC(=O)Nc1sc(N/N=C/c2ccc(N(C)C)cc2)nc1-c1ccc(C)cc1,4,107,6,41,?,0,nt
CCOc1ccc(NS(=O)(=O)c2ccc3c(c2)CCN3C(=O)CCC(=O)O)cc1,-1,113,-3,0,28*,-3,>50
COc1ccc(S(=O)Cc2ccc(C(=O)NC3CC3)o2)cc1 (configuration not stated),nt,98,4,nt,39*,nt,>50
COc1nc(=O)n(C2C=CC(=O)O2)cc1F (configuration not stated),nt,105,nt,nt,nt,nt,nt
O=c1[nH]c(CSc2nc(-c3ccccc3)cs2)nc2ccccc12,0,103,-11,4,-1,4,nt
COc1ccc(-c2cc(C(=O)O)nc3ccc4ccccc4c23)cc1OC,0,112,14,20,18*,6,>50
Oc1ccccc1/C=N/Nc1cc(N2CCCC2)nc(N2CCCC2)n1,-3,132,-15,1,29*,-2,>50
NC(=S)Cc1nc(-c2ccc(Cl)cc2)cs1,1,102,3,31,18*,-10,>50
SMILES,Runt-CBFb FRET,DSG3 Ab inh,pCIP destab,Hck Nef HTS,RanGTP-Imp inh,Runt-SMMHC FRET,YIC counter
CN(CCCNC(=O)CCc1cn(C)c2ccccc12)C1CCCCC1,nt,105,-4,nt,1,nt,nt
O=C(O)c1c2c(nc3ccccc13)/C(=C/c1ccc(OC(F)F)cc1)CCC2,nt,115,-13,nt,31*,nt,>50
COC(=O)N(C)C[C@H]1OCc2cn(nn2)CCCC(=O)N([C@@H](C)CO)C[C@H]1C,nt,nt,nt,nt,nt,nt,>50
CCN1CCN(C(=O)Cn2cnc3sc(C)c(S(=O)(=O)N4CCN(c5ncccn5)CC4)c3c2=O)CC1,-1,99,-8,19,1,1,nt
C/C(=C\C(=O)C(F)(F)F)Nc1ccc(C(F)(F)F)cc1,0,98,4,1,20*,3,>50
COc1ccc(C(=O)/C=C/Nc2cccc(C)n2)cc1OC,7,100,-28,17,20*,36,26*
CCN(CC(=O)Nc1ccc2c(c1)OCCO2)C(=O)c1ccc(C)c(S(=O)(=O)N2CCOCC2)c1,nt,96,nt,nt,-3,nt,nt
CSc1nsc2nc(=O)c(/C=C3\C=Nc4ccccc43)c(N)n12,14,97,-5,0,26*,51*,28*
CCOc1cc(/C=C2\N=C(SC)SC2=O)cc([N+](=O)[O-])c1OC(C)=O,3,99,-4,13,4,0,nt
CCc1ccc(C2C(C#N)=C(N)SC(N)=C2C#N)cc1,12,123,-2,1,39*,28,>50
CCOC(=O)c1c(NC(=O)CN2CCCc3ccccc32)sc(C(C)=O)c1C,-2,111,-17,1,21*,-4,>50
CCCc1cc(=O)oc2c(CN3CCN(C)CC3)c(O)c(Cl)cc12,123*,91,-7,nt,50*,101*,31*
NNC(=O)c1cc2nc(-c3cccs3)cc(C(F)(F)F)n2n1,2,102,-10,-31,27*,3,>50
C[C@H](NC(=O)N1CCn2c1nc1ccccc12)C(=O)N1CCCCC1,nt,90,-4,nt,0,nt,nt
CC1=C(C(=O)OC(C)C)C(c2cccnc2)C2=C(CC(C)(C)CC2=O)N1 (configuration not stated),77*,97,4,34,19*,102*,23*
CCN(CC(=O)Nc1c(F)cccc1F)C(=O)c1ccc2c(c1)C(=O)N(c1ccccc1C)C2=O,nt,98,nt,nt,nt,nt,nt
